Compounds with a hit are over-represented: about 4.4% of the library has one in this group of screens.
HTR2A ag = activates the mouse 5-HT2A serotonin receptor; P35363; CHO-K1 mHTR2A beta-arrestin complementation, luminescence; percent of 30 µM serotonin response; 360,000 compounds, 0.66% hits; activation, % at 7.6 µM;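 active = activation above a run cutoff, the mean activation of all tested compounds plus 3 SD, cut at about 14% in these data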;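 note: 0% = plate median of compound wells and 100% = 30 µM serotonin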
MsrA act = activates bovine MsrA enzyme; purified bovine MsrA, absorbance read-out; activation, % at 10.6 µM; 360,000 compounds, 0.3% hits; in the data active = activation above about 7.5%;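 note: 0% = vehicle and 100% = reference activator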
AI-2 QS mod = modulates the Vibrio harveyi AI-2 quorum sensing system; Vibrio harveyi JMH597 AI-2 luminescence/OD600 ratio, 9 h; active compounds read low; strain lacks LuxN and CqsS sensors; 0 = neutral-control median; 300,000 compounds, 0.4% hits; activity change, % at 7.5 µM; in the data active = activity change below about -75%, passing the limit was not always enough;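 note: luminescence divided by OD600 gain over 9 h not by final OD600 alone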
AHR activator = activates the human aryl hydrocarbon receptor | P35869 | AHR-responsive luciferase reporter cells, luminescence | activation, % at 5 µM | 320,000 compounds, 2.5% hits | AID 2796; in the data active = activation above about 47%;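 note: 0% = vehicle wells and 100% = reference agonist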
TbMetRS inhib = blocks T. brucei methionyl-tRNA synthetase activity. 360,000 compounds, 0.4% hits. inhibition, % at 11.9 µM. purified T. brucei MetRS, ATP depletion, Kinase-Glo luminescence;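 active = inhibition above a per-plate cutoff of the control wells' mean inhibition plus 3 SD, cut at about 5.5% in these data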;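 note: 0% = DMSO wells median and 100% = median of wells with control inhibitor compound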
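Test system – parasite MetRS enzyme · Reagent – substrates ATP, L-methionine and bulk Escherichia coli tRNA · Doses – 11.9 µM compound single dose, 0.9% DMSO · Times – 15 min enzyme-compound preincubation, 2 h reaction, 10 min detection, 25 °C · Signal – Kinase-Glo luminescence, ATP depletion format · Controls – DMSO-only wells as low control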
MsrA inhibitor = bovine MsrA inhibition; purified bovine MsrA, absorbance read-out; inhibition, % at 15.5 µM; 360,000 compounds, 0.75% hits; AID 651718;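 note: 0% = vehicle wells with enzyme and 100% = reference inhibitor wells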
MsrA conf = bovine MsrA inhibition, confirmed | shares compounds with MsrA inhibitor | purified bovine MsrA, absorbance read-out | inhibition, % at 15.5 µM | 2,300 compounds, 41% hits;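 note: coupled to thioredoxin reductase with NADPH and selenocystamine and DMSO as substrate; 0% = vehicle only and 100% = full effect of reference inhibitor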
* marks the source's active call; other numbers are inactive results; . = not tested or not shown. Cut-off read from the data, not from the text of the source, unless noted: active = inhibition above about 4.5%; inactive = the rest.

SMILES | HTR2A ag | MsrA act | AI-2 QS mod | AHR activator | TbMetRS inhib | MsrA inhibitor | MsrA conf
Cc1[nH]n(-c2ccc(Cl)cc2)c(=O)c1C(=O)c1ccccc1 | -4 | -3 | 28 | 6 | 0 | 7.3* | 0
COc1ccc(C)cc1-n1nnnc1SC(C)C(=O)NC1CCCC1 (centres undefined) | -2 | 0 | . | 2 | 0 | 0 | .
Cc1ccsc1/C=N/NC(=O)C(=O)NCC(C)C | 1 | -3 | 21 | 14 | -1 | 5.6* | 3
CN(C)c1ccc(C(=O)OCC(=O)N2CCCC2)cc1 | -2 | -4 | 24 | 2 | 0 | 5.7* | 2
COC(=O)[C@@]1(Cc2ccc(F)cc2)[C@H]2c3cc(C(=O)N4CCCC4)n(CCc4c[nH]c5ccccc45)c3C[C@H]2CN1C(=O)c1ccccc1 | 4 | -2 | . | . | 0 | 0 | .
NC(=O)C1CCN(C(=O)c2ccc3ccccc3c2)CC1 | 0 | -2 | 14 | 0 | -1 | -1 | .
CCOc1cccc(-c2c(C(=O)N/N=C/c3ccc(Br)cc3)nnn2-c2nonc2N)c1 | -4 | -3 | 41 | 2 | 0 | 2 | .
N#Cc1ccc(C(=O)OCC(=O)Nc2cccc(S(=O)(=O)NC3=NCCC3)c2)cc1 | -4 | -3 | . | 0 | 0 | -1 | .
CN(CC(=O)O)S(=O)(=O)/C=C/c1ccccc1 | -2 | -1 | 16 | -2 | 0 | 0 | .
CCOC(=O)CSc1nc2c(sc(=S)n2-c2ccc(OCC)cc2)c(=O)[nH]1 | -2 | -3 | 17 | 1 | 0 | 1 | .
O=C(O)CC/C(=N\Nc1ccc(S(=O)(=O)N2CCOCC2)cc1[N+](=O)[O-])c1cccs1 | 0 | -12 | 47 | -4 | 0 | 4.9* | 4.7*
COCc1nnc(NC(=O)c2sc3ccccc3c2Cl)s1 | 2 | -4 | 12 | 1 | 1 | 5.0* | 3
C=CCn1c(=N)n(CC(=O)O)c2ccccc21 | 5 | -2 | 19 | 1 | -1 | 1 | .
COc1ccc(/C=C2\Oc3cc(OCC(=O)N4CCC[C@H]4C(=O)O)ccc3C2=O)c(OC)c1OC | 0 | -7 | 16 | 1 | -2 | 5.1* | 5.5*
COc1cc(C(C)=O)ccc1O | 0 | -5 | 6 | 3 | 0 | 2 | .
COc1ccc(-c2cccc3c2C2CC3CCN2C(=O)OCc2ccccc2)cc1 (centres undefined) | -4 | -2 | . | . | -1 | 6.4* | 2
COc1cc(/C=N/NC(=O)c2ccc3c(c2)OCO3)ccc1O | -4 | -4 | 5 | . | 0 | 6.3* | 4
O=[N+]([O-])c1ccccc1S(=O)(=O)Nc1ccc(-c2ccc(N3CCCC3)nn2)cc1 | -1 | -3 | 40 | 11 | 0 | 5.0* | 2
CCC(=O)N/N=C/c1ccc(-c2ccc([N+](=O)[O-])cc2)o1 | -1 | -10 | 7 | 20 | -1 | 2 | .
O=C(O)COc1ccccc1/C=N/NC(=O)c1cc(-c2ccc(Cl)cc2)nc2ccccc12 | -7 | -6 | 57 | 64* | 0 | 5.0* | 4
CCC(NC(=O)Cc1c(C)c2cc3c(cc2oc1=O)OC(C)(C)CC3)C(=O)O (centres undefined) | 4 | 0 | 18 | 2 | 0 | 5.2* | 3
NC(=O)c1ccccc1N/C=C/C(=O)c1cccs1 | -4 | -3 | 17 | 8 | -2 | 4 | .
Cc1nn(S(=O)(=O)c2ccc(Br)cc2)c(C)c1S(=O)(=O)N1CCOCC1 | -2 | -1 | -1 | 0 | 0 | -1 | .
COC(=O)CN(c1nc(C)c(Br)c(OC)n1)S(=O)(=O)c1ccccc1 | 6 | -3 | 14 | 1 | -1 | 13* | 12*
CCCCCn1cc(CCC(=O)Nc2ccc(N(C)c3ccccn3)cc2)c2ccccc21 | . | . | . | . | . | 0 | .
SMILES | HTR2A ag | MsrA act | AI-2 QS mod | AHR activator | TbMetRS inhib | MsrA inhibitor | MsrA conf
CCCCNC(=S)N=Nc1c(O)[nH]c2ccccc12 | -3 | -16 | 42 | 7 | -1 | 2 | .
COc1cc(NC(=O)COC(=O)CCOc2ccc(C)cc2)cc(OC)c1 | 10 | -3 | 23 | 0 | 0 | 2 | .
CCCCCc1c(-c2cccc(OC)c2)ncn1CCc1ccccc1OC | -6 | -2 | . | . | -1 | 21* | 18*
C=CCN(CC=C)C(=S)NC(=O)/C=C/c1ccc(OC)cc1 | 1 | -9 | 3 | 9 | -1 | 4.8* | 2
COC(=O)[C@]12C[C@H](CC(=O)NCCCCc3ccccc3)C(=O)N(Cc3ccccc3)C1=C[C@H](C(C)(C)C)O[C@@H]2C | . | . | . | . | . | 0 | .
O=[N+]([O-])c1ccc(Sc2nnnn2-c2ccccc2)nc1 | . | . | 96 | . | . | 4.8* | 2
COc1cccc(C#CC2=CC(=O)C[C@H](c3ccc(F)cc3)C2)c1 | -1 | -2 | . | . | -1 | 1 | .
O=C1NC(=O)/C(=C\c2ccc(OCc3cccc(C(=O)O)c3)c(Cl)c2)N1 | -1 | -4 | 24 | 6 | 0 | 5.3* | 4
COC(=O)c1c(C(=O)OC)c(-c2ccc(F)cc2)n2c1CSC2 | -2 | -3 | -9 | 15 | 0 | 5.6* | 2
Cc1ccc(-c2csc3nc(C)n(-n4c(C)ccc4C)c(=O)c23)o1 | -1 | -3 | 16 | -1 | 0 | 15* | 12*
O=[N+]([O-])c1ccccc1NC(=S)N/N=C/c1ccc(O)c(O)c1 | 4 | -5 | 16 | 34 | 0 | 5.9* | 7.3*
CN(C)CC(C)(C)CN=Cc1c(O)[nH]c2ccccc12 | 1 | -6 | 35 | 10 | -1 | 6.0* | 1
Cc1[nH]c2ccccc2c1C(=O)C(=O)N1CC(C)OC(C)C1 (centres undefined) | 7 | -6 | 4 | -1 | 1 | 3 | .
NC(=O)c1ccsc1NC(=O)COC(=O)/C=C/c1ccccc1[N+](=O)[O-] | -5 | -1 | . | 14 | 0 | 11* | 9.4*
Cc1ccc(C)n1-n1cnc2scc(-c3cccs3)c2c1=O | -7 | -2 | 12 | 2 | 0 | 5.5* | 2
Cc1cccnc1C1=NOC(Cc2ccccc2)C(=O)N1CCOc1ccc(F)cc1 (centres undefined) | 1 | -1 | . | . | 1 | -1 | .
CCOC(=O)C(C(=O)OCC)C(c1ccccc1)N1CCN(c2ccccc2)CC1 (centres undefined) | 9 | -1 | . | . | 0 | -2 | .
COC(=O)c1sc(-c2ccc(Cl)cc2)cc1NC(=O)/C=C/C(=O)O | -4 | -3 | . | 0 | 1 | 1 | .
CC1(CC(=O)N/N=C/c2cc(Br)c(O)cc2O)OCCO1 | 0 | -11 | 68 | 3 | -1 | 6.1* | 5.3*
N#Cc1ccc(CSc2nnc(NC(=O)c3ccc(=O)[nH]c3)s2)cc1 | 0 | -2 | 2 | 0 | 0 | 6.0* | 2
NC(=O)NC(=O)CC1S/C(=N/N=C/c2ccccc2)NC1=O (centres undefined) | 2 | -15 | 4 | 13 | 0 | 5.3* | 4
